Reference: ChEMBL document CHEMBL4385642, “Optimization and biological evaluation of nicotinamide derivatives as Aurora kinase inhibitors” (Bioorg Med Chem, 2019)
Calls of active or inactive are those of the source. No cut-off for these calls is given here.

Key:
[1] = biological target: T1, Aurora kinase A (Homo sapiens) (UniProt O14965); assay: Inhibition of Aurora A (unknown origin) at 0.2 uM pre-incubated for 10 mins before FAM-labeled peptide substrate addition by mobility shift assay relative to control
T1 sequence (whole entry): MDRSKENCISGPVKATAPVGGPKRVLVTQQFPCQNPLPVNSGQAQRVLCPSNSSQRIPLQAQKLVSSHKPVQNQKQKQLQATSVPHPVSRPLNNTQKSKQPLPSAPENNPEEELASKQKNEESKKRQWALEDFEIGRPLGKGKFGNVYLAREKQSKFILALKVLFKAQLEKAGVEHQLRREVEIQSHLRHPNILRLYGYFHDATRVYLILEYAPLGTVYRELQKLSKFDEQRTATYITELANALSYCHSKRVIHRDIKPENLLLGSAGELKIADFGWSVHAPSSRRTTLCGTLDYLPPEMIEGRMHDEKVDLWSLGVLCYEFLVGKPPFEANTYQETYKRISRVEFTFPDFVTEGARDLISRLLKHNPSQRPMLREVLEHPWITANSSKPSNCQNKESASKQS

SW-620 [2] = assay: Antiproliferative activity against human SW620 cells assessed as cell confluence level at 10 ug/ml incubated up to 84 hrs and measured every 1 hr by IncuCyte live-cell imaging assay (reference value: 86.5%); type: functional
How it was run: (§1)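 SW620 cells seeded at 5 × 10^3/well and grown 24 h at 37 °C, 5% CO2 inside the IncuCyte. Compounds were then added at 0.12–10.0 µg/mL, with 0.1% DMSO as vehicle control. Phase-contrast images were taken with a 10× objective every 1 h for 84 h. Confluence was scored from the images, in triplicate.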

SW-620 [3] = assay: Antiproliferative activity against human SW620 cells assessed as cell confluence level at 10 ug/ml incubated up to 84 hrs and measured every 1 hr by phase contrast microscopy (reference value: 86.5%); type: functional
How it was run: as §1

SW-620 [4] = assay: Cytotoxicity in human SW620 cells assessed as reduction in cell viability incubated for 72 hrs by MTT assay; type: functional, cell-based; conditions: SW-620, 72 h
How it was run: (§2)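 Cells in DMEM or RPMI 1640 with 10% FBS and 1% penicillin/streptomycin were seeded at 6 × 10^3/well and grown 24 h at 37 °C, 5% CO2. They were exposed 72 h to graded compound concentrations (DMSO under 0.1%). MTT (5 mg/mL, 10 µL) was added for 4 h at 37 °C and formazan dissolved in DMSO. A492 was read against a 630 nm reference, and IC50 came from concentration–response curves.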

NCI-H1975 = assay: Cytotoxicity in human NCI-H1975 cells assessed as reduction in cell viability incubated for 72 hrs by MTT assay; type: functional, cell-based; conditions: NCI-H1975, 72 h
How it was run: as §2

SW-620 [5] = assay: Antiproliferative activity against human SW620 cells assessed as effect on cell confluence level at 0.12 to 3.33 ug/ml incubated up to 84 hrs and measured every 1 hr by phase contrast microscopy; type: functional, cell-based
How it was run: as §1

HT-29 = assay: Cytotoxicity in human HT-29 cells assessed as reduction in cell viability incubated for 72 hrs by MTT assay; type: functional, cell-based; conditions: HT-29, 72 h
How it was run: as §2

HeLa = assay: Cytotoxicity in human HeLa cells assessed as reduction in cell viability incubated for 72 hrs by MTT assay; type: functional, cell-based
How it was run: as §2

[6] = biological target: Aurora kinase B (Homo sapiens) (UniProt Q96GD4); assay: Inhibition of Aurora B (unknown origin) at 0.2 uM pre-incubated for 10 mins before FAM-labeled peptide substrate addition by mobility shift assay relative to control
SW-620 [7] = assay: Induction of apoptosis in human SW620 cells at 3.33 ug/ml incubated for 36 hrs by IncuCyte live-cell imaging assay; type: functional, cell-based
How it was run: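 Apoptosis kinetics by IncuCyte imaging: SW620 cells at 5 × 10^3/well were pre-grown 24 h at 37 °C, 5% CO2, then given compound (0.12–10.0 µg/mL) or 0.1% DMSO. Green-fluorescent apoptotic cells were counted on images taken with a 10× objective every 1 h over 48 h, in triplicate.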

SW-620 [8] = assay: Antiproliferative activity against human SW620 cells assessed as effect on cell confluence level at 0.12 to 3.33 ug/ml incubated up to 84 hrs and measured every 1 hr by IncuCyte live-cell imaging assay; type: functional, cell-based
How it was run: as §1

SW-620 [9] = assay: Cytotoxicity against human SW620 cells assessed as increase in dead cell number at 10 ug/ml incubated for 36 hrs by IncuCyte live-cell imaging assay; type: functional, cell-based
How it was run: (§3)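 Live-cell kinetic imaging of SW620 cells (5 × 10^3/well, 24 h pre-culture at 37 °C, 5% CO2) exposed to 0.12–10.0 µg/mL compound or 0.1% DMSO. Red-fluorescent cells were counted as dead cells, imaged with a 10× objective hourly for 84 h, in triplicate.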

SW-620 [10] = assay: Cytotoxicity against human SW620 cells assessed as increase in dead cell number at 10 ug/ml incubated for 5 hrs by IncuCyte live-cell imaging assay; type: functional, cell-based
How it was run: as §3

Chain of Aurora kinase B (Homo sapiens) (Q96GD4 whole entry): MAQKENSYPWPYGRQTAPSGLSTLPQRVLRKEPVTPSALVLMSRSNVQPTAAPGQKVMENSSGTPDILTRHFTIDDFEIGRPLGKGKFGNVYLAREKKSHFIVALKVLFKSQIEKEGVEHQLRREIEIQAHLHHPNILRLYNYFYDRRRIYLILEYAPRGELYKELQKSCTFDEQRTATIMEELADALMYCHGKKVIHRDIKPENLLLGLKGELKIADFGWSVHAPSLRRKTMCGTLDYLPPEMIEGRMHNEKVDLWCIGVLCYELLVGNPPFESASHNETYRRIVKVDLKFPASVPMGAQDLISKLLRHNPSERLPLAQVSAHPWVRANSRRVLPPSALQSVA

Compound | inhibition [1] [%] | IC50 (SW-620 [4]) [µM] | inhibition [6] [%] | other results
COc1cc2nccc(Oc3ccc(NC(=O)c4cnc(Cl)cc4Nc4ccc(F)c(Br)c4)cc3)c2cc1OC | 81.3 | 1.33 | 30.1 | Activity (SW-620 [2]): 42.6%; Activity (SW-620 [3]): 42.6%; IC50 (NCI-H1975): 3.54 µM; Activity (SW-620 [5]): inactive; IC50 (HT-29): > 20 µM; IC50 (HeLa): > 20 µM; Activity (SW-620 [7]): inactive; Activity (SW-620 [8]): inactive
COc1cc2nccc(Oc3ccc(NC(=O)c4cnc(Cl)cc4Nc4ccccc4F)cc3)c2cc1OC | 51.5 | 8.1 | 50.1 | 
COc1cc2nccc(Oc3ccc(NC(=O)c4cnc(Cl)cc4Nc4ccc(F)c(Br)c4)cc3F)c2cc1OC | 82.9 | 0.61 | 30.5 | Activity (SW-620 [2]): inactive; Activity (SW-620 [9]): Active; Activity (SW-620 [3]): inactive; IC50 (NCI-H1975): 1.06 µM; Activity (SW-620 [5]): inactive; Activity (SW-620 [10]): Active; IC50 (HT-29): > 20 µM; IC50 (HeLa): > 20 µM; Activity (SW-620 [7]): inactive; Activity (SW-620 [8]): inactive
COc1cc2nccc(Oc3ccc(NC(=O)c4c(Nc5ccc(F)c(Br)c5)cc(C)nc4Cl)cc3F)c2cc1OC | 0.6 |  | 17.7 | 
COc1cc2nccc(Oc3ccc(NC(=O)c4cnc(Cl)cc4Nc4cccc(F)c4)cc3)c2cc1OC | 48.6 | 5.1 | 49.6 | 
COc1cc2nccc(Oc3ccc(NC(=O)c4cnc(Cl)cc4Nc4cccc5ccccc45)cc3)c2cc1OC | 59.9 |  | 46.3 | 
COc1cc2nccc(Oc3ccc(NC(=O)c4cnc(Cl)cc4Nc4cccc(Cl)c4)cc3)c2cc1OC | 55.1 | 4.33 | 31.9 | 
COc1cc2nccc(Oc3ccc(NC(=O)c4cnc(Cl)cc4Nc4ccc(F)cc4)cc3)c2cc1OC | 47.1 | 6.82 | 51.6 | 
COc1cc2nccc(Oc3ccc(NC(=O)c4cnc(Cl)cc4Nc4ccc(Br)cc4F)cc3)c2cc1OC | 70 | 2.45 | 31.6 | IC50 (HT-29): > 20 µM; IC50 (HeLa): > 20 µM
COc1cc2nccc(Oc3ccc(NC(=O)C4(C(=O)Nc5ccc(F)cc5)CC4)cc3)c2cc1OC [CABOZANTINIB] |  | 3.37 | 38.3 | Activity (SW-620 [2]): 40.9%; Activity (SW-620 [3]): 40.9%; IC50 (NCI-H1975): 6.67 µM; Activity (SW-620 [5]): inactive; IC50 (HT-29): 9.6 µM; IC50 (HeLa): > 20 µM; Activity (SW-620 [8]): inactive
COc1cc2nccc(Oc3ccc(NC(=O)c4cccnc4Nc4ccc(F)c(Br)c4)cc3F)c2cc1OC | 48.4 | 1.86 | 40.7 | 
COc1cc2nccc(Oc3ccc(NC(=O)c4c[nH]c(=O)cc4Nc4ccccc4)cc3)c2cc1OC | 29.9 | 18.9 | 38.7 | 
COc1cc2nccc(Oc3ccc(NC(=O)c4cnc5ccc(Br)cc5c4Nc4ccc(F)c(Br)c4)cc3F)c2cc1OC | 6.6 |  | 13.7 | 
COc1cc2nccc(Oc3ccc(NC(=O)c4cnc(Cl)cc4Nc4ccccc4)cc3)c2cc1OC | 48.2 | 1.92 | 52.1 | 
COc1cc2nccc(Oc3ccc(NC(=O)c4cnc(Cl)cc4Nc4ccc(Cl)cc4)cc3)c2cc1OC | 51.9 | 2.38 | 38.5 | 
COc1cc2nccc(Oc3ccc(NC(=O)c4cnc(Cl)cc4Nc4ccccc4Cl)cc3)c2cc1OC | 68.3 | 3.6 | 57.1 | 
COc1cc2nccc(Oc3ccc(NC(=O)c4cn(C)c(=O)cc4Nc4ccccc4)cc3)c2cc1OC | 40.9 | 4.43 | 31.1 | 
COc1cc2nccc(Oc3ccc(NC(=O)c4cnc(Cl)cc4Nc4ccccc4Br)cc3)c2cc1OC | 78.2 | 6.9 | 56.1 | IC50 (NCI-H1975): 8 µM; IC50 (HT-29): > 20 µM; IC50 (HeLa): > 20 µM
